In all, about 330,000 compounds went through this assay and about 1,100 (0.33%) were called active. This is one part of a sample in which actives are shown more often than they occur.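 Rule for the calls: active = at 10 µM dose, activation of 40% or more, normalized to positive control; inactive = the rest.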

A short description of this experiment: activators of apoptotic CHOP UPR arm, primary screen, cell-based, CHO-CHOP luciferase reporter, luminescence, uHTS (AID 449763).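 Note: 100% = tunicamycin at 10 µg/mL and 0% = DMSO alone.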 Particulars: at 10 µM, stronger effect = higher value, percent of tunicamycin response over DMSO baseline. The method in brief: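 Assay system: CHO cells with stable CHOP pathway luciferase reporter; Buffer or medium: F12 plus 10% serum; Times: 16-18 h cell attachment, then 6 h compound exposure, 37 °C; Signal: luciferase luminescence; Read-out basis: percent activation relative to tunicamycin control; Control set: tunicamycin high control, DMSO low control.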
Background: In a reporter assay the amount or activity of a reporter protein is the signal.
Turning to `O=C1NC(=O)N(CCc2ccc(F)cc2)C(=O)/C1=C/C=C/c1ccccc1`, the activation is 75.4% (active).

Regarding `O=C(O)COc1ccccc1/C=C1\C(=O)NC(=O)N(CCC2=CCCCC2)C1=O`, the activation was -0.189% (inactive).

Take `O=C1NC(=O)N(Cc2ccco2)C(=O)/C1=C\c1ccc(-c2ccc(F)cc2)o1`: the activation is 0.772% (inactive).

In the case of `Cc1cc(N2C(=O)C3CCCN3C2c2ccc(Cl)c(Cl)c2)no1` (stereo not given), the activation is -0.781% (inactive).

Regarding `COc1cccc(-c2nc3ccc(N4CCN(C)CC4)cc3[nH]2)c1`, the activation is -6.37% (inactive).

The values above are taken from PubChem BioAssay AID449763 (Sanford-Burnham Center for Chemical Genomics, 2010).
